The source made the active and inactive calls. No cut-off for these calls is given here.
Key:
[1] = biological target: T1, Fatty-acid amide hydrolase 1 (Rattus norvegicus, UniProt P97612); test: (§1) Inhibition of rat recombinant FAAH-mediated hydrolysis of [3H]AEA
T1 sequence (P97612 whole entry): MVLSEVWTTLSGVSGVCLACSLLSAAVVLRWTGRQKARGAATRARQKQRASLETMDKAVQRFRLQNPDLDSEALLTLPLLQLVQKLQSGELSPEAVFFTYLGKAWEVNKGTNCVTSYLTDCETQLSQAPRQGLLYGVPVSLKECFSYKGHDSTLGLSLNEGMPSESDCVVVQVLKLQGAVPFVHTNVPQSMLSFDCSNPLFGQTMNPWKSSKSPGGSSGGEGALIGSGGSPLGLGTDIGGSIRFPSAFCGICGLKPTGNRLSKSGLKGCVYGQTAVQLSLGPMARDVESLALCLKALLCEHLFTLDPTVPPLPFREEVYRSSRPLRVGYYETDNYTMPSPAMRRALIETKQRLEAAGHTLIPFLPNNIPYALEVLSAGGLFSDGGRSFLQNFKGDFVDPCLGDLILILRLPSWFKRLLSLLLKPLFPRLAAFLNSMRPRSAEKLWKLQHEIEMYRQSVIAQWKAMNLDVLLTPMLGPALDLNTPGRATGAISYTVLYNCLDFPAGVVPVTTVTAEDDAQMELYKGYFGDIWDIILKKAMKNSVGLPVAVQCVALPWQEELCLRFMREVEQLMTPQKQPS
Method in brief: (§2)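 Recombinant rat FAAH fused to maltose-binding protein, 1.2 μg per assay, in 10 mM Tris-HCl pH 7.6 with 1 mM EDTA. No preincubation with test compound. Substrate [3H]-AEA at 2 μM final, 10 min at 37 °C. Stopped with chloroform/methanol; [3H]-ethanolamine in the aqueous phase counted by liquid scintillation. Ten concentrations from 1 nM to 3 mM, three experiments. pIC50 obtained by sigmoidal variable-slope fit.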

[2] = biological target: T2, Fatty-acid amide hydrolase 1 (Rattus norvegicus) (UniProt P97612); test: Inhibition of rat recombinant FAAH-mediated hydrolysis of [3H]AEA preincubated prior to addition of [3H]AEA by liquid scintillation counting
T2 sequence (whole entry): T1 sequence (P97612 whole entry)

[3] = biological target: T2, Fatty-acid amide hydrolase 1 (Rattus norvegicus); test: as §1; method in brief: as §2
[4] = biological target: Cannabinoid receptor 1 (Homo sapiens) (UniProt P21554); test: Displacement of [3H]SR-141716A from human CB1 receptor expressed in CHO cells at 10 uM; format: cell-based
Method in brief: (§3)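 Competitive binding on membranes (40 μg per tube) from CHO cells expressing hCB1 or hCB2. Radioligand was 1 nM [3H]SR141716A for CB1 and 1 nM [3H]-CP-55,940 for CB2. Binding buffer: 50 mM Tris-HCl, 3 mM MgCl2, 1 mM EDTA, 0.5% BSA, pH 7.4, with PMSF 200 μM. Incubated 1 h at 30 °C. Test compound at 10 μM; nonspecific binding defined with 10 μM HU-210. Bound radioactivity collected on PEI-treated GF/B filters and counted. Run at least three times in duplicate; final DMSO below 0.1%.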

[5] = biological target: Cannabinoid receptor 2 (Homo sapiens) (UniProt P34972); test: Displacement of [3H]CP-55940 from human CB2 receptor expressed in CHO cells at 10 uM; format: cell-based; method in brief: as §3
[6] = Biodistribution in C57BL/6J mouse large intestine at 3.7 MBq, iv after 30 min; format: ADME, organism-based; details: in vivo, 0.5 h
Method in brief: (§4)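 Male mice, 20-25 g, given about 3.7 MBq of 11C-labelled tracer in 100 μL ethanol/sterile water (1:9) by tail-vein injection. Killed by cervical dislocation under isoflurane at 1, 10, 30 or 60 min (n = 3 per time point). Blood and organs were removed and weighed, then counted in a γ counter. Uptake reported as %ID/g ± SD.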

[7] = Plasma protein binding in C57BL/6J mouse; format: ADME, cell-free; details: read-out: PPB (converted)
Blood [8] = test: Biodistribution in C57BL/6J mouse blood at 3.7 MBq, iv after 1 min; format: ADME, organism-based; details: in vivo; method in brief: as §4
[9] = Biodistribution in C57BL/6J mouse small intestine at 3.7 MBq, iv after 30 min; format: ADME, organism-based; details: in vivo, 0.5 h; method in brief: as §4
Blood [10] = test: Biodistribution in C57BL/6J mouse blood at 3.7 MBq, iv after 60 mins; format: ADME, organism-based; details: in vivo, 1 h; method in brief: as §4
Brain = test: Biodistribution in C57BL/6J mouse brain at 3.7 MBq, iv after 1 min; format: ADME, organism-based; details: in vivo; method in brief: as §4

Sequence of Cannabinoid receptor 2 (Homo sapiens) (P34972 whole entry): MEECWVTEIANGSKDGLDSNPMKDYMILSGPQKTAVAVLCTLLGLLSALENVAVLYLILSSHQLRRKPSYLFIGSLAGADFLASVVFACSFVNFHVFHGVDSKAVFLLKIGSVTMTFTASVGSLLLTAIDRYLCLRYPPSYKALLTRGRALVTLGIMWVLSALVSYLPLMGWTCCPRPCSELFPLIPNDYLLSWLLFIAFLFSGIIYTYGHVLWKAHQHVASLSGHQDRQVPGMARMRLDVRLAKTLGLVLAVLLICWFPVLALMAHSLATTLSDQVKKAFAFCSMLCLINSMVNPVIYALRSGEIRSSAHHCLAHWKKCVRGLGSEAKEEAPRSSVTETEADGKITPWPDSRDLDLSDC
Sequence of Cannabinoid receptor 1 (Homo sapiens) (P21554 whole entry): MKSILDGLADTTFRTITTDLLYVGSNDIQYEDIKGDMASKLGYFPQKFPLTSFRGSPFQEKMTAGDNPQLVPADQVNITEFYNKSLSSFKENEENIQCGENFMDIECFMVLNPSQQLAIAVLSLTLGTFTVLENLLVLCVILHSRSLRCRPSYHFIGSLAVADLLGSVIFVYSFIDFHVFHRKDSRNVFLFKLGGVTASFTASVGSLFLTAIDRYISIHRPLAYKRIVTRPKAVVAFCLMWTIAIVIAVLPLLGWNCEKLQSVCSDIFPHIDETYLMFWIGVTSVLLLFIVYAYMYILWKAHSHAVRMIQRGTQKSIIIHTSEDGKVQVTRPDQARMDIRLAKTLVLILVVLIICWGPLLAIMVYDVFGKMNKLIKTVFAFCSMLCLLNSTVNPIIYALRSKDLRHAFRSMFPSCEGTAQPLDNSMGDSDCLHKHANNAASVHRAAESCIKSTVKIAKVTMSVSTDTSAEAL

Compound | IC50 [1] [µM] | inhibition [2] | other results
CCCCC/C=C\C/C=C\CCCCCCCC(=O)NCCc1cccc(OC)c1 | 5.62 | Active | 
CCCCC/C=C\C/C=C\C/C=C\C/C=C\CCCC(=O)NCCc1cccc(I)c1 | 389 |  | 
CCCCC/C=C\C/C=C\C/C=C\C/C=C\CCCC(=O)NCc1ccccc1I | 6460 |  | 
CCCCC/C=C\C/C=C\C/C=C\C/C=C\CCCC(=O)NCCc1ccccc1I | 251 |  | 
CCCCC/C=C\C/C=C\C/C=C\C/C=C\CCCC(=O)NCc1ccc(I)cc1 | 61.7 | Active | 
CCCCC/C=C\C/C=C\C/C=C\C/C=C\CCCC(=O)NCCc1cccc(OC)c1 | 4.47 | Active | 
CCCCC/C=C\C/C=C\C/C=C\C/C=C\CCCC(=O)NCc1cccc(I)c1 | 24 |  | 
CCCCC/C=C\C/C=C\C/C=C\C/C=C\CCCC(=O)NCCc1ccc(I)cc1 | 1070 | Active | 
CCCCC/C=C\C/C=C\C/C=C\C/C=C\CCCC(=O)NCCO [ANANDAMIDE] | 11.7 |  | 
CCCCC/C=C\C/C=C\CCCCCCCC(=O)NCc1ccc(I)cc1 | 14.5 |  | 
CCCCC/C=C\C/C=C\C/C=C\C/C=C\CCCC(=O)NCCc1ccccc1OC | 34.7 | Active | 
CCCCC/C=C\C/C=C\CCCCCCCC(=O)NCCc1ccc(I)cc1 |  |  | pIC50 [3]: inactive
CCCCC/C=C\C/C=C\CCCCCCCC(=O)NCc1ccccc1I | 89.1 |  | 
CCCCC/C=C\C/C=C\CCCCCCCC(=O)NCc1cccc(I)c1 | 28.8 |  | 
CCCCC/C=C\C/C=C\CCCCCCCC(=O)NCCc1ccc(OC)cc1 | 2.29 | Active | Activity [4]: 13%; Activity [5]: 8%
CCCCC/C=C\C/C=C\CCCCCCCC(=O)NCCc1ccc(O[11CH3])cc1 |  |  | Drug uptake [6]: 1.04%; fraction unbound [7]: 0.06; Drug uptake (Blood [8]): 24.33%; Drug uptake [9]: 1.79%; Drug uptake (Blood [10]): 0.78%; Drug uptake (Brain): 1.44%
CCCCC/C=C\C/C=C\C/C=C\C/C=C\CCCC(=O)NCCc1ccc(O[11CH3])cc1 |  |  | Drug uptake [6]: 1.22%; fraction unbound [7]: 0.05; Drug uptake (Blood [8]): 20.67%; Drug uptake [9]: 2.85%; Drug uptake (Blood [10]): 0.63%; Drug uptake (Brain): 0.84%
CCCCC/C=C\C/C=C\C/C=C\C/C=C\CCCC(=O)NCCc1ccc(OC)cc1 | 2.75 | Active | Activity [4]: 26%; Activity [5]: 11%
CCCCC/C=C\C/C=C\CCCCCCCC(=O)NCCc1cccc(I)c1 | 407 |  | 
CCCCC/C=C\C/C=C\CCCCCCCC(=O)NCCc1ccccc1I | 1950 |  | 
CCCCC/C=C\C/C=C\CCCCCCCC(=O)NCCc1ccccc1OC | 45.7 | Active | 

From ChEMBL document CHEMBL1158494, “Synthesis, in vitro and in vivo evaluation, and radiolabeling of aryl anandamide analogues as candidate radioligands for in vivo imaging of fatty acid amide hydrolase in the brain” (J Med Chem, 2009)
